ChEMBL document CHEMBL4219134, “Xanthone derivatives as phosphoglycerate mutase 1 inhibitors: Design, synthesis, and biological evaluation” (Bioorg Med Chem, 2018)
pIC50: −log10 of the molar value.

How the values were obtained:
[1] = biological target: L-lactate dehydrogenase (Homo sapiens) (UniProt V9HWB9); assay: Inhibition of LDH (unknown origin) at 5 uM using 2-PG relative to control
How it was run: (§1)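 PGAM1 omitted to test the downstream coupling enzymes. Compound (0.5 mM stock) preincubated 2 min at room temperature in 50 mM Tris pH 8.0. OD340 decrease read; inhibition ratio at 5 µM.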

PANC-1 [2] = assay: Antiproliferative activity against PGAM1 knockdown human PANC1 cells after 72 hrs by MTT assay; type: functional, cell-based; conditions: PANC-1, 72 h
How it was run: (§2)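 MTT assay: 2 × 10^3 cells per well, cultured 24 h at 37 °C. Compound then added for 72 h at 37 °C, followed by 0.5 mg mL-1 MTT for 4 h. Formazan dissolved in DMSO and absorbance read at 570 nm. IC50 from triplicate experiments, mean ± sd.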

MCF7 = assay: Antiproliferative activity against human MCF7 cells after 72 hrs by MTT assay; type: functional, cell-based; conditions: MCF7, 72 h; how it was run: as §2
PANC-1 [3] = assay: Antiproliferative activity against human PANC1 cells after 72 hrs by MTT assay; type: functional, cell-based; conditions: PANC-1, 72 h; how it was run: as §2
PANC-1 [4] = assay: Antiproliferative activity against PGAM1 overexpessed human PANC1 cells after 72 hrs by MTT assay; type: functional, cell-based; conditions: PANC-1, 72 h; how it was run: as §2
Homo sapiens [5] = species on record: Homo sapiens; assay: Inhibition of enolase (unknown origin) at 5 uM using 2-PG relative to control; how it was run: as §1
NCI-H1299 [6] = assay: Antiproliferative activity against human H1299 cells after 72 hrs by MTT assay; type: functional, cell-based; conditions: NCI-H1299, 72 h; how it was run: as §2
Homo sapiens [7] = species on record: Homo sapiens; assay: Inhibition of pyruvate kinase (unknown origin) at 5 uM using 2-PG relative to control; how it was run: as §1
[8] = biological target: T1, Phosphoglycerate mutase 1 (Homo sapiens, UniProt P18669); assay: Inhibition of recombinant PGAM1 (unknown origin) using 3-PG as substrate preincubated for 2 mins followed by substrate addition
T1 sequence (P18669 whole entry): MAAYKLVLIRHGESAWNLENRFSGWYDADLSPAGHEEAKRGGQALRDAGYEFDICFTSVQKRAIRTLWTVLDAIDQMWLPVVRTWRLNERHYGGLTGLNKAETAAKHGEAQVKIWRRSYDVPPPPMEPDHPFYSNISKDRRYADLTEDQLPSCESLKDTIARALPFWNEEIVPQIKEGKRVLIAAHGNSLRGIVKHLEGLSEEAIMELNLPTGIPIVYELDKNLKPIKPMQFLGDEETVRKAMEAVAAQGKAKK
How it was run: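 Recombinant PGAM1 plus compound (DMSO) in 50 mM Tris pH 8.0, preincubated 2 min at room temperature. Started with 3PG (200 mM stock); NADH oxidation read as OD340 decrease. IC50 from triplicates, mean ± sd.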

NCI-H1299 [9] = assay: Antiproliferative activity in human H1299 cells; type: functional, cell-based
[10] = biological target: L-lactate dehydrogenase (Homo sapiens) (UniProt V9HWB9); assay: Inhibition of LDH (unknown origin) at 0.625 uM using 2-PG relative to control
How it was run: (§3)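 Counter-screen of the coupled downstream enzymes without PGAM1. Compound was preincubated 2 min at room temperature in 50 mM Tris pH 8.0. The reaction was started with 2PG (200 mM stock), and the NADH oxidation decrease was read at 340 nm.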

Homo sapiens [11] = species on record: Homo sapiens; assay: Inhibition of pyruvate kinase (unknown origin) at 0.625 uM using 2-PG relative to control; how it was run: as §3
Homo sapiens [12] = species on record: Homo sapiens; assay: Inhibition of enolase (unknown origin) at 0.625 uM using 2-PG relative to control; how it was run: as §3
[13] = biological target: T1, Phosphoglycerate mutase 1; assay: Inhibition of recombinant human His-tagged PGAM1 expressed in Escherichia coli BL21 competent cells by multiple enzymes coupled assay measuring NADH oxidation at 340 nm
NCI-H1299 [14] = assay: Antiproliferative activity in human NCI-H1299 cells after 72 hrs; type: functional, cell-based; conditions: NCI-H1299, 72 h
How it was run: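 MTT assay: 2 × 10^3 cells per well were seeded and cultured 24 h at 37 °C. Inhibitor was added and cells were incubated 72 h at 37 °C. MTT was then added at 0.5 mg/mL for 4 h at 37 °C, followed by DMSO solubilisation and absorbance reading at 570 nm. IC50 is reported as mean ± sd of triplicates.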

| SMILES | inhibition [1] [%] | pIC50 (PANC-1 [2]) | pIC50 (MCF7) | pIC50 (PANC-1 [3]) | pIC50 (PANC-1 [4]) | inhibition (Homo sapiens [5]) [%] | pIC50 (NCI-H1299 [6]) | inhibition (Homo sapiens [7]) [%] | pIC50 [8] | pIC50 (NCI-H1299 [9]) | inhibition [10] [%] | inhibition (Homo sapiens [11]) [%] | inhibition (Homo sapiens [12]) [%] | pIC50 [13] | pIC50 (NCI-H1299 [14]) |
| --- | --- | --- | --- | --- | --- | --- | --- | --- | --- | --- | --- | --- | --- | --- | --- |
| O=c1c2c(O)cccc2oc2cc(NS(=O)(=O)c3cc(C(F)(F)F)ccc3C(F)(F)F)c(O)c(O)c12 | 2 | 4.37 | 4.80 | 4.98 | 4.60 | 2 | 4.77 | 2 | 5.20 |  |  |  |  |  |  |
| O=C1c2ccccc2C(=O)c2c1cc(S(=O)(=O)Nc1ccc(C(F)(F)F)cc1)c(O)c2O | 38 |  | < 4.40 | 4.49 |  | 38 |  | 38 |  | 4.59 |  |  |  |  |  |
| O=C(O[C@@H]1Cc2c(O)cc(O)cc2O[C@@H]1c1cc(O)c(O)c(O)c1)c1cc(O)c(O)c(O)c1 [EPIGALOCATECHIN GALLATE] |  |  |  |  |  |  |  |  |  |  | 63 | 63 | 63 | 6.31 | < 4.10 |
